Measurements published in article PMC9621298 (Journal of Enzyme Inhibition and Medicinal Chemistry, 2022).
Entries after “also recorded” stand apart in the source; their conditions may differ. Values belong to the molecule of their own block, whether it stands above or below them.

How the values were obtained:
Siah1 [1] = molecular target: T1, Siah1 (Homo sapiens, UniProt Q8IUQ4); experiment: Surface plasmon resonance; format: binding; conditions: details are not reported
T1 sequence (Q8IUQ4 1-282): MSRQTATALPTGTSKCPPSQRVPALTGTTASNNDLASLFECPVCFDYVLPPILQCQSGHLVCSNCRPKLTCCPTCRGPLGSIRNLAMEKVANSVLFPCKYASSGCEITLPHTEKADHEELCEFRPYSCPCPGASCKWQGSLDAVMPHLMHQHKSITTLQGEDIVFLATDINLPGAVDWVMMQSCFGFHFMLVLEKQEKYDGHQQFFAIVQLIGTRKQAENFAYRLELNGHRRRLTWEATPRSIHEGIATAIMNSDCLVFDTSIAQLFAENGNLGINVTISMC

Siah1 [2] = molecular target: T1, Siah1; experiment: In vitro pull-down assay with biotin-attached E3 ligase ligands; conditions: tested as biotin-attached 5 and 6; no binding to AIMP2-DX2
AIMP2-DX2 [3] = molecular target: T2, AIMP2-DX2 (Homo sapiens, UniProt Q13155); experiment: Screening: luminescence of luciferase-tagged AIMP2-DX2 in A549 cells; format: cell-based; conditions: 4 µM, 24 h
T2 sequence (Q13155 1-251 isoform Q13155-2): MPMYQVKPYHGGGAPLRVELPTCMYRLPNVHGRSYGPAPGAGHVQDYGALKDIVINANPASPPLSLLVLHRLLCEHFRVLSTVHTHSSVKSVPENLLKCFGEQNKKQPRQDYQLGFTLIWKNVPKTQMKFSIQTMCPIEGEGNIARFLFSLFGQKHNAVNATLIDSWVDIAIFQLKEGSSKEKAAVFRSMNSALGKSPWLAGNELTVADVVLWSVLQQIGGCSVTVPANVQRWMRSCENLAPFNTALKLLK

Siah1-knockdowned cells = experiment: MTT cell viability assay with Siah1 knockdown by si-RNA; format: cell-based; conditions: Figure 7(A)
Method in brief: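 Cells were knocked down for Siah1 with specific si-RNA and then treated with test compound. Viability was read by MTT: 96 h in serum-free medium, MTT for 1.5 h at 37 °C, formazan in DMSO, absorbance at 560 nm. Siah1 and AIMP2-DX2 protein levels were checked by immunoblotting. Three independent repeats.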

AIMP2-DX2 [4] = molecular target: T2, AIMP2-DX2; experiment: Western blotting of AIMP2-DX2 protein level; format: cell-based; conditions: Figure 6(A)
[5] = molecular target: T3, binding of Siah1 to AIMP2-DX2 (Homo sapiens, UniProt Q13155+Q8IUQ4); experiment: Immunoprecipitation assay: cellular binding of AIMP2-DX2 and Siah1; format: cell-based; conditions: Figure 5(A)
T3 sequence (Q13155 1-251 isoform Q13155-2): T2 sequence (Q13155 1-251 isoform Q13155-2)
T3 sequence (Q8IUQ4 1-282): T1 sequence (Q8IUQ4 1-282)

[6] = molecular target: T4, binding of Siah1 and AIMP2-DX2 (Homo sapiens, UniProt Q13155+Q8IUQ4); experiment: In vitro pull-down assay: binding of Siah1 and AIMP2-DX2; conditions: Figure 5(B)
T4 sequence (Q13155 1-251 isoform Q13155-2): T2 sequence (Q13155 1-251 isoform Q13155-2)
T4 sequence (Q8IUQ4 1-282): T1 sequence (Q8IUQ4 1-282)
Method in brief: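 Direct binding of the two proteins was tested in vitro by GST pull-down with test compound present. An empty-vector control was included. GST proteins were detected by Coomassie staining.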

AIMP2 = molecular target: T5, AIMP2 (Homo sapiens, UniProt Q13155); experiment: Western blotting of AIMP2 level; format: cell-based; conditions: selectivity versus AIMP2-DX2
T5 sequence (Q13155 1-320): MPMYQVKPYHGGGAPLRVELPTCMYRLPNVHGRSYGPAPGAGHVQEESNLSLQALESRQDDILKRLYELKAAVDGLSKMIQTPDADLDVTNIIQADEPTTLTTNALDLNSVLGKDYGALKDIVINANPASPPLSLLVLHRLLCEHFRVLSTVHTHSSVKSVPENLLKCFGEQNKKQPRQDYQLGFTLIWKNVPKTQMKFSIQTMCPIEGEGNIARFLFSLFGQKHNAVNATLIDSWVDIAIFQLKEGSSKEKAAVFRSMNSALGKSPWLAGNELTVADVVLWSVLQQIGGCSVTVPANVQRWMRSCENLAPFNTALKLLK

AIMP2-DX2 [7] = molecular target: T2, AIMP2-DX2; experiment: Ubiquitination assay in 293 T cells expressing strep-tagged AIMP2-DX2; format: cell-based; conditions: 293 T cells expressing strep-AIMP2-DX2, with MG132
Method in brief: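 293 T cells were grown in DMEM with 10% FBS at 37 °C in 5% CO2 and expressed strep-tagged AIMP2-DX2 from the pEXPR-IBA5 vector. AIMP2-DX2 was pulled down on strep-tactin, run on SDS-PAGE and immunoblotted, including with anti-ubiquitin.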

SMILES: Nc1cccc2c1C(=O)N(C1CCC(=O)NC1=O)C2=O (centres unmarked) [Compound 4, pomalidomide]
binding affinity with Siah1 (SPR) (Siah1 [1]): most favourable; also recorded: some degree of binding affinity
binding to Siah1 (in vitro pull-down) (Siah1 [2]): specifically bind to Siah1

SMILES: O=C1CCC(N2C(=O)c3cccc(NC(=O)CCOCCOCCOCCOCc4cn(Cc5ccc(S(=O)(=O)N[C@@H](Cc6c[nH]c7ccccc67)C(=O)Nc6ccc(N7CCOCC7)cc6)cc5)nn4)c3C2=O)C(=O)N1 (stereo partly drawn) [Compound 21, 1–(1-(4-(N-((S)-3-(1H-Indol-3-yl)-1-((4-morpholinophenyl)amino)-1-oxopropan-2-yl)sulfamoyl)benzyl)-1H-1,2,3-triazol-4-yl)-N-(2–(2,6-dioxopiperidin-3-yl)-1,3-dioxoisoindolin-4-yl)-2,5,8,11-tetraoxatetradecan-14-amide]
inhibitory activity on AIMP2-DX2 (in words) (AIMP2-DX2 [3]): very poor inhibitory activities

SMILES: O=C1CCC(N2C(=O)c3cccc(NC(=O)CCOCCOCCOCCOCCOCc4cn(Cc5ccc(S(=O)(=O)N[C@@H](Cc6c[nH]c7ccccc67)C(=O)Nc6ccc(N7CCOCC7)cc6)cc5)nn4)c3C2=O)C(=O)N1 (stereo partly drawn) [Compound 22, 1–(1-(4-(N-((S)-3-(1H-Indol-3-yl)-1-((4-morpholinophenyl)amino)-1-oxopropan-2-yl)sulfamoyl)benzyl)-1H-1,2,3-triazol-4-yl)-N-(2–(2,6-dioxopiperidin-3-yl)-1,3-dioxoisoindolin-4-yl)-2,5,8,11,14-pentaoxaheptadecan-17-amide]
inhibitory activity on AIMP2-DX2 (in words) (AIMP2-DX2 [3]): very poor inhibitory activities

SMILES: O=C1CCC(N2C(=O)c3cccc(NC(=O)CCOCCOCCOCCOCCOCCOCc4cn(Cc5ccc(S(=O)(=O)N[C@@H](Cc6c[nH]c7ccccc67)C(=O)Nc6ccc(N7CCOCC7)cc6)cc5)nn4)c3C2=O)C(=O)N1 (stereo partly drawn) [Compound 23, 1–(1-(4-(N-((S)-3-(1H-Indol-3-yl)-1-((4-morpholinophenyl)amino)-1-oxopropan-2-yl)sulfamoyl)benzyl)-1H-1,2,3-triazol-4-yl)-N-(2–(2,6-dioxopiperidin-3-yl)-1,3-dioxoisoindolin-4-yl)-2,5,8,11,14,17-hexaoxaicosan-20-amide]
inhibitory activity on AIMP2-DX2 (in words) (AIMP2-DX2 [3]): very poor inhibitory activities

SMILES: O=C1CCC(N2C(=O)c3cccc(NC(=O)COCCOCCOCCOCCOCCNC(=O)c4ccc(S(=O)(=O)N[C@@H](Cc5c[nH]c6ccccc56)C(=O)Nc5ccc(N6CCOCC6)cc5)cc4)c3C2=O)C(=O)N1 (stereo partly drawn) [Compound 31, 4-(N-((S)-3-(1H-Indol-3-yl)-1-((4-morpholinophenyl)amino)-1-oxopropan-2-yl)sulfamoyl)-N-(17-((2–(2,6-dioxopiperidin-3-yl)-1,3-dioxoisoindolin-4-yl)amino)-17-oxo-3,6,9,12,15-pentaoxaheptadecyl)benzamide]
inhibitory activity on AIMP2-DX2 (in words) (AIMP2-DX2 [3]): very poor inhibitory activities

The next lines start with results.

inhibitory activity on AIMP2-DX2 (in words) (AIMP2-DX2 [3]): very poor inhibitory activities
SMILES: O=C1CCC(N2C(=O)c3cccc(OCCOCCOCCOCCOCCOCc4cn(Cc5ccc(S(=O)(=O)N[C@@H](Cc6c[nH]c7ccccc67)C(=O)Nc6ccc(N7CCOCC7)cc6)cc5)nn4)c3C2=O)C(=O)N1 (stereo partly drawn) [Compound 16, (2S)-2-((4-((4–(16-((2–(2,6-dioxopiperidin-3-yl)-1,3-Dioxoisoindolin-4-yl)oxy)-2,5,8,11,14-pentaoxahexadecyl)-1H-1,2,3-triazol-1-yl)methyl)phenyl)sulfonamido)-3-(1H-indol-3-yl)-N-(4-morpholinophenyl)propanamide]

level of AIMP2-DX2 protein (AIMP2-DX2 [4]): specifically decreased
binding of Siah1 and AIMP2-DX2 (in vitro pull-down) [6]: direct effect on binding of two proteins
effect on AIMP2 (AIMP2): without any effect on AIMP2
ubiquitination of AIMP2-DX2 (AIMP2-DX2 [7]): induced
SMILES: Cc1ccc(S(=O)(=O)N[C@@H](Cc2c[nH]c3ccccc23)C(=O)Nc2ccc(N3CCN(C(=O)CCOCCNc4cccc5c4C(=O)N(C4CCC(=O)NC4=O)C5=O)CC3)cc2)cc1 (stereo partly drawn) [Compound 45, (2S)-N-(4–(4-(3–(2-((2–(2,6-Dioxopiperidin-3-yl)-1,3-dioxoisoindolin-4-yl)amino)ethoxy)propanoyl)piperazin-1-yl)phenyl)-3-(1H-indol-3-yl)-2-((4-methylphenyl)sulfonamido)propanamide]
cell viability (Siah1-knockdowned cells; Siah1 knocked down using specific si-RNA): no significant difference in cell viability
cell viability (Siah1-knockdowned cells; Siah1 not knocked down): efficiently reduced cell viability
endogenous binding of Siah1 to AIMP2-DX2 (immunoprecipitation) [5]: enhances the endogenous binding of Siah1 to AIMP2-DX2 in a dose-dependent manner
